# System: MS2 coat protein
# Assay: apparent Kd, MS2 coat protein; higher = weaker binding; RNA-MaP array; FMN 200 µM where present
# Summary of the method: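 On Illumina sequencing-chip clusters, designs were transcribed by stalled E. coli RNA polymerase and titrated with SNAP-549-labelled MS2 coat protein (0.7 or 1.5 nM, doubling to 3 µM), without and then with constant ligand, in 100 mM Tris-HCl pH 7.5, 80 mM KCl, 4 mM MgCl2, BSA, DTT, yeast tRNA and Tween-20. Apparent Kd is the median of filtered per-cluster curve fits to green signal normalised to red-channel RNA signal and control-cluster median Fmax.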
# [1] = designed as: OFF switch for flavin mononucleotide, no ligand
# [2] = ligand present: flavin mononucleotide, designed as: OFF switch for flavin mononucleotide
# [3] = designed as: ON switch for flavin mononucleotide, no ligand
# [4] = ligand present: flavin mononucleotide, designed as: ON switch for flavin mononucleotide
Sequence,apparent Kd [1],apparent Kd [2],apparent Kd [3],apparent Kd [4]
UCAUCAACGGGCGGGUCGGUUGGACAUGAGGAUCACCCAUGUAGAAGGACCGGUGGACUCCGCCGGUAGGAUAUACAUUUGGUG,0.0416 µM,0.0301 µM,–,–
GUGGCAUACUGAGGAUAUUCAUAUAAUAAAUAAACAUGAGGAUCACCCAUGUGGCGAAAGCCUUGGGAGAAGGCAGAAUGCUAC,–,–,0.521 µM,0.0467 µM
GGAAAUCAUGUAGGAUAUGCAUGGCGAAGCUACGCAGAAGGACAUGAGGAUCACCCAUGUUAUAGCGUCCGAGAAAGGAUGCAA,0.111 µM,0.167 µM,–,–
ACAUACAUUCGAGGAUAUCGGUGAUUUAUUUUACGAGAAGGCGAUUUAAGAUUUAUUAUUUUAGACAUGAGGAUCACCCAUGUA,–,–,0.0277 µM,0.0245 µM
UUGUUACAUGAGGAUCACCCAUGUGAGGAUAUGGUUCGGUACUGUCCUGUCGCGUACUCCAGAAGGCACGUGUU,0.0308 µM,0.0374 µM,–,–
AUGCGUGGCUAGGAUAUUGAGGAAAUUAGUCAGCGAGAAGGAGCCACAUGAGGAUCACCCAUGUGGUGAAGCUC,0.0155 µM,0.0603 µM,–,–
AAACAGGCAGGAUAUACAUGAGGAUCACCCAUGUGCAUAAACUGGCUGCGUCCGAAUCGUAGAAGGGCCUGCAU,0.502 µM,0.126 µM,–,–
UCUACAUAGAUUCAUCAAUACAGUAAGGAUAUGAGAUACAUGAGGAUCACCCAUGUGCAUGUGAAUUAGAAGGUACAAUUAACU,0.0157 µM,0.0128 µM,–,–
CGUGUCAUCGAGAAGGCCUCAACAUGAGGAUCACCCAUGUUGUAAUAUGGGAGGAUAUCGAUGAUACAGCUACGUUUCGUAGCC,–,–,0.0195 µM,0.00648 µM
GCUCGGAGAGGAUAUACAUGAGGAUCACCCAUGUAGGUAAGCAGCGAUGGCAGUCCAUGUAGAAGGUUCAGGUG,0.0434 µM,0.0497 µM,–,–
UUGAUGUCAUCAGGAUAUAGUAUUUAAGACAUAUAUUUUUUCAAACAUGAGGAUCACCCAUGUCGCUAGAAGGGAUUAUAGAUU,0.041 µM,0.0357 µM,–,–
GUAGUUAGUAGAGGAUAUUAGUAUGUGUAAUAUUGAGAAGGUUACAUGAGGAUCACCCAUGUGAUCAAUCACUGUUAAGGUUGC,0.00648 µM,0.00671 µM,–,–
GGAGCCGGCCUAGGAUAUUUCAUAAUAUUACAUGAGGAUCACCCAUGUAGGCCAGAAGGCCUUGGGAAGAAGGAGGUCGGCUCC,–,–,0.0427 µM,0.0159 µM
GGACGUCCCAUUAACAUGAGGAUCACCCAUGUCAAAAGACAUGAGGAUAUGCUACCUAAUUGGUAGCAGAAGGCAUGGACGUCC,–,–,0.878 µM,0.0854 µM
AAAUUUAACGAAGGAUAUGCUUACAUGAGGAUCACCCAUGUGUGCCUUGUGAUGCUGAUUAAGUUGCAGAAGGUCGUAUACAUA,0.124 µM,0.414 µM,–,–
GAUUAACAUGAGGAUCACCCAUGUCGUUAAAUGGGAGGAUAUACGUGGACCGUAGUCCGCGUAGAAGGCCUAAUUG,–,–,0.144 µM,0.0292 µM
UGCGUUAAGCCCUUAAGUCGUCAACAUGAGGAUCACCCAUGUAGAAGGCAGCGGACGCGGCCGGCUGAGGAUAUACAUGUAGGU,0.0133 µM,0.0168 µM,–,–
UUAUACAUGAGGAUCUCCCAUGACAUGAGGAUCACCCAUGUGCAGGAUAUACGUGUUAUAAUAUAGUAGAAGGGCAGUCUAUAU,0.0368 µM,0.104 µM,–,–
UGUCGGAGCAGAGGAUAUUACAUGAGGAUCACCCAUGUAUGAACCAUUAGCUGGAAACAGCAAUGUAAGAAGGCUGCUCCGACA,0.00537 µM,0.0104 µM,–,–
CUAUGAAGAAUAGGAUAUUCGAUCAAAAGGAUAGAAGAAGGGUUACAUGAGGAUCACCCAUGUAUGCACAUGAGGAUCCCUUAG,0.188 µM,0.196 µM,–,–
CGUUUAUUUAUGGGUUUAGAUUAUGAGGAUAUCAUUUUUUUAUACAUGAGGAUCACCCAUGUUACUGAGAAGGCAUAAUUAACG,–,–,0.0164 µM,0.00709 µM
AGCGGCGCGGGCCACCGCAAAACCAGAAGGACAUGAGGAUCACCCAUGUAACAAAACAGGGCGGUGUAGGAUAUGGCAGACCCA,0.0103 µM,0.0118 µM,–,–
ACAUGAGGAUCACCCAUGUUCACAUAGGAUAUUGAUUAUAUUGGAUAUAGAAUAUUUAUAAUACACAAGAAGGAUGCAAGAUGG,–,–,0.0164 µM,0.0135 µM
AAUAACAGAGGAUAUACUGUUUUAUGUGUUUAUUGUUUUGAACAUGAGGAUCACCCAUGUAGAAGGCUGAGUAA,0.0278 µM,0.0282 µM,–,–

# Source: the EternaBench riboswitch data
